Results as given in paper PMC10470302 (iScience, 2023).

Experiments:
[1] = system: CHERP recruitment to the genome, HEK293 cells; assay: ChIP-seq of CHERP; format: cell-based, human; conditions: 2μM flavopiridol, HA-CHERP in HEK293 cells, HA antibody ChIP-seq
[2] = system: Ser2/Thr4 phosphorylation on RNA polymerase II, HEK293 cells; assay: Western blot of Pol II phosphorylation after flavopiridol; format: cell-based, human; conditions: time course (Figure S10A)
CHERP (SCAF6) = CHERP (SCAF6) (UniProt Q8IWX8); assay: GST-CTD pull-down, label-free LC-MS/MS; conditions: reference: GST-CTD, buffer with no kinase; sites S2
[3] = system: pSer2 Pol II and CHERP in HEK293 cells; assay: Immunofluorescence colocalization of CHERP and pSer2 Pol II; format: cell-based, human; conditions: transfected HEK293 cells, confocal, no flavopiridol, N = 7
Outline: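 HEK293 cells were transfected (Fugene, 1:3 plasmid:reagent) with HA-CHERP or HA-CHERPΔCID, fixed 15 min in 1% formaldehyde at room temperature, and permeabilized with 0.2% Triton X-100. They were blocked 30 min in 2% BSA, then given primary antibody and Alexa Fluor 488/568 secondary, 1 h each at room temperature. Pearson coefficients were computed with threshold, from 7 cells across at least two biological replicates.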

[4] = system: Pol II (RPB1, pSer2, pThr4), HEK293 cells; assay: Co-immunoprecipitation with Pol II; format: cell-based, human; conditions: HEK293 extracts, western blot, at least three independent replicates
Outline: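 Protein G beads were loaded overnight at 4°C with 3 µg antibody or control IgG. 250 µg protein was bound for 2 h, washed three times, eluted by boiling 5 min in 2× SDS buffer, then immunoblotted.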

CN1CC[C@H](c2c(O)cc(O)c3c(=O)cc(-c4ccccc4Cl)oc23)[C@H](O)C1 [flavopiridol]
CHERP recruitment to the genome with flavopiridol [1]: great reduction of CHERP recruitment to the genome
Ser2/Thr4 phosphorylation on RNA polymerase II [2]: caused Ser2/Thr4 phosphorylation to be reduced

yeast CTD (GST-yCTD 26x) CTD, 26 heptad repeats GST-CTD treated with DYRK1A
fold change (CHERP (SCAF6)): 2.9

B1: CHERP: calcium homeostasis endoplasmic reticulum protein; endogenous or HA-tagged full-length (protein)
chain: MEMPLPPDDQELRNVIDKLAQFVARNGPEFEKMTMEKQKDNPKFSFLFGGEFYSYYKCKLALEQQQLICKQQTPELEPAATMPPLPQPPLAPAAPIPPAQGAPSMDELIQQSQWNLQQQEQHLLALRQEQVTAAVAHAVEQQMQKLLEETQLDMNEFDNLLQPIIDTCTKDAISAGKNWMFSNAKSPPHCELMAGHLRNRITADGAHFELRLHLIYLINDVLHHCQRKQARELLAALQKVVVPIYCTSFLAVEEDKQQKIARLLQLWEKNGYFDDSIIQQLQSPALGLGQYQATLINEYSSVVQPVQLAFQQQIQTLKTQHEEFVTSLAQQQQQQQQQQQQLQMPQMEAEVKATPPPPAPPPAPAPAPAIPPTTQPDDSKPPIQMPGSSEYEAPGGVQDPAAAGPRGPGPHDQIPPNKPPWFDQPHPVAPWGQQQPPEQPPYPHHQGGPPHCPPWNNSHEGMWGEQRGDPGWNGQRDAPWNNQPDAAWNSQFEGPWNSQHEQPPWGGGQREPPFRMQRPPHFRGPFPPHQQHPQFNQPPHPHNFNRFPPRFMQDDFPPRHPFERPPYPHRFDYPQGDFPAEMGPPHHHPGHRMPHPGINEHPPWAGPQHPDFGPPPHGFNGQPPHMRRQGPPHINHDDPSLVPNVPYFDLPAGLMAPLVKLEDHEYKPLDPKDIRLPPPMPPSERLLAAVEAFYSPPSHDRPRNSEGWEQNGLYEFFRAKMRARRRKGQEKRNSGPSRSRSRSKSRGRSSSRSNSRSSKSSGSYSRSRSRSCSRSYSRSRSRSRSRSRSSRSRSRSQSRSRSKSYSPGRRRRSRSRSPTPPSSAGLGSNSAPPIPDSRLGEENKGHQMLVKMGWSGSGGLGAKEQGIQDPIKGGDVRDKWDQYKGVGVALDDPYENYRRNKSYSFIARMKARDECK
colocalization correlation value (Pearson), CHERP vs pSer2 Pol II [3]: 0.77
co-immunoprecipitation with Pol II or its phosphorylation forms [4]: interacted with total Pol II
